Legend:
[1] = target: T1, Sterol O-acyltransferase 1 (Rattus norvegicus) (UniProt O70536); assay: In vitro inhibitory activity against acyl coenzyme A:cholesterol acyltransferase (ACAT); set-up: concentration or dose not given beside the values; conditions: concentration not given here
T1 sequence (whole entry): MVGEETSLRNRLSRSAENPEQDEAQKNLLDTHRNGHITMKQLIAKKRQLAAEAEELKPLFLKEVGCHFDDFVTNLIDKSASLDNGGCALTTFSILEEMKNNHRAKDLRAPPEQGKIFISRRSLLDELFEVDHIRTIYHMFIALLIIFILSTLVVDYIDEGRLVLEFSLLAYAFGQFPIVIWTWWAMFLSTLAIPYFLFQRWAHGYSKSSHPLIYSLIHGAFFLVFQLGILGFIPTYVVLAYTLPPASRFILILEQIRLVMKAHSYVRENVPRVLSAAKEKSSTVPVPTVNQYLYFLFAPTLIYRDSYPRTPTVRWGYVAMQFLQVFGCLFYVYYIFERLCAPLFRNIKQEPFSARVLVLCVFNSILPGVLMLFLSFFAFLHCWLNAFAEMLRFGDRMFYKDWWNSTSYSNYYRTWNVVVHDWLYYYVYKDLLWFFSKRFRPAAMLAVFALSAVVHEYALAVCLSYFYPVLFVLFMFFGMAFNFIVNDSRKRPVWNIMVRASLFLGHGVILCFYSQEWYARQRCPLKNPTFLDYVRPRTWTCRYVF
Summary of the method: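 ACAT enzyme from rat adrenal homogenate in 0.2 M KH2PO4 buffer pH 7.4, 1000g 15 min 5 °C supernatant (microsomal fraction). Supernatant + BSA (50 mg/mL) + compound at final 5.2 μg/mL + buffer preincubated 10 min 37 °C; [14C]oleoyl-CoA (0.4 μCi) added, 30 min 37 °C. Lipids extracted, TLC; cholesteryl ester zone counted. Mean % inhibition vs no-compound control; Student's t test.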

Rattus norvegicus [2] = assay: In vivo Triglyceride lowering activity at dose as 0.017 % of the diet.; type: functional
Summary of the method: (§1)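 Male CFE or CD-1 Sprague-Dawley rats, 140-150 g; 8 per control group, 4 per test group. Compound mixed into ground chow (w/w) via MeOH-CHCl3 (1:3) solution, solvent evaporated; controls got solvent-treated chow. Fed ad libitum 5 days, food intake monitored, killed fed and bled. Serum sterols and triglycerides by adapted autoanalyzer methods; mean percent of control, Student's t test.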

Rattus norvegicus [3] = assay: In vivo Sterol lowering activity at dose as 0.017 % of the diet.; type: functional; summary of the method: as §1
Rattus norvegicus [4] = assay: In vivo Sterol lowering activity at dose as 0.05 % of the diet.; type: functional; summary of the method: as §1
Rattus norvegicus [5] = assay: In vivo Sterol lowering activity at dose as 0.10 % of the diet.; type: functional; summary of the method: as §1
Rattus norvegicus [6] = assay: In vivo Triglyceride lowering activity at dose as 0.05 % of the diet.; type: functional; summary of the method: as §1
Rattus norvegicus [7] = assay: In vivo triglyceride lowering activity, dosed at 0.10 % of the diet.; type: functional; summary of the method: as §1
Rattus norvegicus [8] = assay: In vivo triglyceride lowering activity, dosed at 0.03 % of the diet; type: functional; summary of the method: as §1
Rattus norvegicus [9] = assay: In vivo Sterol lowering activity at dose as 0.05 % of the diet; type: functional; summary of the method: as §1
Rattus norvegicus [10] = assay: In vivo sterol lowering activity dosed at 0.10 % of the diet; type: functional; summary of the method: as §1
Rattus norvegicus [11] = assay: In vivo Triglyceride lowering activity at dose as 0.03 % of the diet.; type: functional; summary of the method: as §1
Rattus norvegicus [12] = assay: In vivo triglyceride lowering activity, dosed at 0.01 % of the diet.; type: functional; summary of the method: as §1
Rattus norvegicus [13] = assay: In vivo Sterol lowering activity at dose as 0.01 % of the diet; type: functional; summary of the method: as §1
Rattus norvegicus [14] = assay: In vivo Sterol lowering activity at dose as 0.03 % of the diet; type: functional; summary of the method: as §1
Rattus norvegicus [15] = assay: In vivo Triglyceride lowering activity at dose as 0.025 % of the diet; type: functional; summary of the method: as §1
Rattus norvegicus [16] = assay: In vivo Sterol lowering activity at dose as 0.025 % of the diet.; type: functional; summary of the method: as §1
Rattus norvegicus [17] = assay: In vivo triglyceride lowering activity dosed at 0.10 % of the diet; type: functional; summary of the method: as §1
Rattus norvegicus [18] = assay: In vivo triglyceride lowering activity dosed at 0.05 % of the diet; type: functional; summary of the method: as §1
Rattus norvegicus [19] = assay: In vivo Triglyceride lowering activity at dose as 0.01 % of the diet; type: functional; summary of the method: as §1

Compound	inhibition [1] [%]	Diet (Rattus norvegicus [2]) [%]	Diet (Rattus norvegicus [4]) [%]	serum sterol, percent of control (Rattus norvegicus [5]) [%]	serum sterol, percent of control (Rattus norvegicus [10]) [%]	Diet (Rattus norvegicus [15]) [%]	Diet (Rattus norvegicus [16]) [%]	serum triglycerides, percent of control (Rattus norvegicus [17]) [%]	Diet (Rattus norvegicus [18]) [%]	other results
O=C(O)c1ccc(NCCc2cccs2)cc1	5	121	81	88	–	–	–	–	–	Diet (Rattus norvegicus [3]): 74%; Diet (Rattus norvegicus [6]): 97%; Diet (Rattus norvegicus [7]): 103%
CCOC(=O)c1ccc(NCc2ccccc2)cc1	45	97	–	–	86	–	–	–	–	serum triglycerides, percent of control (Rattus norvegicus [8]): 88%; Diet (Rattus norvegicus [3]): 108%; Diet (Rattus norvegicus [9]): 90%; Diet (Rattus norvegicus [7]): 78%
CCOC(=O)c1ccc(NCCCc2ccc(F)cc2)cc1	25	–	–	–	81	–	–	–	–	Diet (Rattus norvegicus [11]): 71%; Diet (Rattus norvegicus [12]): 90%; Diet (Rattus norvegicus [7]): 68%; Diet (Rattus norvegicus [13]): 83%; Diet (Rattus norvegicus [14]): 78%
COc1ccc(CNc2ccc(C(=O)O)cc2)cc1	5	–	95	94	–	69	91	60	–	Diet (Rattus norvegicus [6]): 76%
O=C(O)c1ccc(NCc2ccccc2)cc1	2	92	–	–	87	–	–	65	62	Diet (Rattus norvegicus [3]): 101%; Diet (Rattus norvegicus [9]): 86%
CCOC(=O)c1ccc(NC/C=C/c2ccccc2)cc1	–	–	86	–	84	73	92	60	58	–
O=C(O)c1ccc(NCCCc2ccc(OCc3ccccc3)cc2)cc1	2	–	96	93	–	67	90	60	69	–
CCOC(=O)c1ccc(NCCc2cccc3ccccc23)cc1	9	112	103	94	–	–	–	73	–	Diet (Rattus norvegicus [3]): 98%; Diet (Rattus norvegicus [6]): 80%
O=C(O)c1ccc(NCc2ccc(OCc3ccccc3)cc2)cc1	16	91	98	97	–	–	93	89	85	–
O=C(O)c1ccc(NCCc2ccc(F)cc2)cc1	0	–	86	91	–	72	104	54	50	–
CCOC(=O)c1ccc(NCCCc2ccccc2)cc1	61	–	–	–	79	77	94	57	56	Diet (Rattus norvegicus [9]): 77%
O=C(O)c1ccc(NCCc2ccc(OCc3ccccc3)cc2)cc1	18	–	103	–	–	70	100	–	–	Diet (Rattus norvegicus [5]): 86%; Diet (Rattus norvegicus [6]): 81%; Diet (Rattus norvegicus [7]): 84%
O=C(O)c1ccc(NCCc2ccccc2)cc1	9	–	84	–	88	64	90	48	–	Diet (Rattus norvegicus [6]): 70%
O=C(O)c1ccc(NCc2ccc(-c3ccccc3)cc2)cc1	7	–	98	90	–	61	98	42	70	–
CCOC(=O)c1ccc(NCc2ccc(OCc3ccccc3)cc2)cc1	45	97	100	–	91	–	–	–	85	Diet (Rattus norvegicus [3]): 105%; Diet (Rattus norvegicus [7]): 92%
CCOC(=O)c1ccc(NCc2ccc(OC)cc2)cc1	49	–	92	94	–	73	95	48	62	–
CCOC(=O)c1ccc(NCCCc2ccccc2OC)cc1	64	–	107	107	–	61	96	–	–	Diet (Rattus norvegicus [6]): 66%; Diet (Rattus norvegicus [7]): 74%
O=C(O)c1ccc(NCCc2cccc3ccccc23)cc1	–	89	108	93	–	–	–	63	67	Diet (Rattus norvegicus [3]): 108%
C=CCCCCCCCC/C=C/CCCNc1ccc(C(=O)[O-])cc1.[Na+]	–	–	–	–	86	106	–	87	90	Diet (Rattus norvegicus [13]): 88%; Diet (Rattus norvegicus [14]): 92%
CCOC(=O)c1ccc(NCCCc2ccc(OCc3ccccc3)cc2)cc1	50	–	86	–	–	56	86	56	46	Diet (Rattus norvegicus [5]): 96%
CCCCCCCCc1ccc(CNc2ccc(C(=O)O)cc2)s1	15	–	–	–	<72	–	–	70	–	serum triglycerides, percent of control (Rattus norvegicus [8]): 70%; Diet (Rattus norvegicus [19]): 82%; Diet (Rattus norvegicus [13]): 85%; Diet (Rattus norvegicus [14]): <76%
C=C(CCCCCCCCCC)CCCCCNc1ccc(C(=O)O)cc1	< 71	–	–	–	<53	–	–	<30	–	serum triglycerides, percent of control (Rattus norvegicus [8]): <64%; Diet (Rattus norvegicus [19]): <65%; Diet (Rattus norvegicus [13]): <81%; Diet (Rattus norvegicus [14]): <85%
